Assay results from different studies.
Oprd1: Delta-type opioid receptor (Oprd1, Rattus norvegicus, UniProt P33533)

SMILES | target | test | conditions | quantity | value
CC[C@@H](C)[C@@H]1CN([C@H](Cc2ccc3ccccc3c2)CN2CCC[C@H]2CN2CCNC[C@@H]2CO)CCN1CCc1ccc(Cl)c(Cl)c1 | Oprd1 | ligand displacement, radioligand | 0.5 µM, 2 h, pH 7.5, cell membranes | remaining binding | 87.7%
CN(C)C(=O)COC(=O)Cc1ccc(OC(=O)c2ccc(NC(=N)N)cc2)cc1 | Ubiquitin carboxyl-terminal hydrolase 14 (USP14, Homo sapiens, UniProt P54578) | enzyme activity, inhibitor | 10 µM | inhibition | 0%
Oc1ccc(C[C@@H]2CN([C@H](Cc3ccc4ccccc4c3)CN3CCC[C@H]3CN3CCNC[C@@H]3Cc3ccc4ccccc4c3)CCN2CCC23CC4CC(CC(C4)C2)C3)cc1 | Oprd1 | ligand displacement, radioligand | 0.5 µM, 2 h, pH 7.5, cell membranes | remaining binding | 94.4%
C#Cc1n[nH]c2c(-c3cn([C@@H](C)c4ccccc4)c(=O)[nH]c3=O)cc(F)cc12 | Tyrosine-protein kinase ZAP-70 (ZAP70, Homo sapiens, UniProt P43403) | enzyme activity, inhibitor | 0.1 µM | inhibition | 2%
CCCC[C@H]1CNCCN1C[C@@H]1CCCN1C[C@@H](Cc1ccc2ccccc2c1)N1CCN(CCC23CC4CC(CC(C4)C2)C3)[C@H]([C@@H](C)O)C1 | Oprd1 | ligand displacement, radioligand | 0.5 µM, 2 h, pH 7.5, cell membranes | remaining binding | 87.3%
C#Cc1n[nH]c2c(-c3cn(C(C)c4ccccn4)c(=O)[nH]c3=O)cc(F)cc12 (stereo not shown) | Cyclin-dependent kinase 2, with cyclin E1 (CDK2, Homo sapiens, UniProt P24941) | enzyme activity, inhibitor | 1 µM | inhibition | -13.7%
C[C@@H](O)[C@@H]1CN([C@H](Cc2ccc3ccccc3c2)CN2CCC[C@H]2CN2CCNC[C@@H]2Cc2ccc3ccccc3c2)CCN1CCc1ccc(Cl)c(Cl)c1 | Oprd1 | ligand displacement, radioligand | 0.5 µM, 2 h, pH 7.5, cell membranes | remaining binding | 105%
CCN(CC)CCCC[C@H](NC(=O)[C@H](CC(C)C)NC(=O)[C@H](C)NC(=O)[C@H](Cc1ccccc1)NC(=O)c1ccc(C(C)(C)C)cc1)C(=O)N[C@@H](CO)C(=O)OC | Bromodomain-containing protein 7 (BRD7, Homo sapiens, UniProt Q9NPI1) | thermal stability, DSF | 25 µM | ΔTm | 0.08 °C
CN(C(=O)[C@H](Cc1ccccc1)NC(=O)[C@@H](NC(=O)OCc1ccccc1)C(C)(C)C)N(C#N)CCC(N)=O | Cathepsin B (CTSB, Homo sapiens, UniProt P07858) | enzyme activity, inhibitor | – | kon | 7020 M⁻¹ s⁻¹
C[C@@H](O)[C@@H]1CN([C@H](Cc2ccc3ccccc3c2)CN2CCC[C@H]2CN2CCNC[C@@H]2Cc2ccc3ccccc3c2)CCN1CCC12CC3CC(CC(C3)C1)C2 | Oprd1 | ligand displacement, radioligand | 0.5 µM, 2 h, pH 7.5, cell membranes | remaining binding | 100%
N=C(N)c1ccc2cc(OC(=O)c3ccc(N=C(N)N)cc3)ccc2c1 | Dipeptidyl peptidase 9 (DPP9, Homo sapiens, UniProt Q86TI2) | enzyme activity, inhibitor | 10 µM | inhibition | 13%
CN1CCN(c2ccc(Nc3nccc(-c4ccccc4)n3)cc2C(F)(F)F)CC1 | Cyclin-dependent kinase 2 homolog (CRK2, Plasmodium falciparum, UniProt P61075) | cell-free assay | 10 µM | remaining signal | 100%
Nc1ncc(-c2nc(N3CCOCC3)nc(N3CCOCC3)n2)c(C(F)F)n1 | Cyclin-dependent kinase 8 (CDK8, Homo sapiens, UniProt P49336) | binding, competition with immobilised ligand | 10 µM | remaining binding | 100%
COc1ncccc1-c1cnn2ccc(N3CCN(C(=O)OC(C)C)CC3)nc12 | Mitogen-activated protein kinase kinase kinase kinase 1 (MAP4K1, Homo sapiens, UniProt Q92918) | binding, competition with immobilised ligand | 1 µM | remaining binding | 80%
Cc1nn(C)cc1-c1nc2c(N3CCN(Cc4ccc(Cl)cc4)CC3)c(Cl)cnc2[nH]1 | Myosin light chain kinase family member 4 (MYLK4, Homo sapiens, UniProt Q86YV6) | binding, competition with immobilised ligand | 1 µM | remaining binding | 94%
CC(C)N1CCC[C@H]1CNC(=O)c1cn(C2CCCC2)c(=O)c2c1c1ccccc1n2C | Platelet-activating factor receptor (PTAFR, Homo sapiens, UniProt P25105) | ligand displacement, radioligand | 10 µM | inhibition | 7%
